Reference: ChEMBL document CHEMBL4312027, “Synthesis, characterization, and biological activity of a triphenylphosphonium-containing imidazolium salt against select bladder cancer cell lines” (Eur J Med Chem, 2020)
The source made the active and inactive calls. The calls are words filed in the database; no cut-off is given here.

Key:
SK-MEL-28 = experiment: Growth inhibition of human SK-MEL-28 cells assessed as growth percent at 10 uM incubated for 48 hrs by sulforhodamine B assay relative to control; format: functional; conditions: SK-MEL-28, 48 h, read-out: Activity
[1] = Toxicity in anesthetized female mouse model assessed as inflammation at 750 to 1500 uM administered via intravesical instillation after bladder evacuation treated for 1 hr followed by repetition of the treatment after 24 hrs and measured at 24 hrs after final treatment; conditions: in vivo, other
Outline: (§1)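 Female mice anesthetized, 1–3% isoflurane. Bladder evacuated, then 100 μL of 750 or 1500 μM in 10% DMSO/PBS (or vehicle) instilled by 24G angiocatheter. Catheter left in place for a 1 h dwell. Repeated after 24 h; mice sacrificed 24 h after final dose. Bladder histology read for urothelial height and layers.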

UO-31 = experiment: Growth inhibition of human UO31 cells assessed as growth percent at 10 uM incubated for 48 hrs by sulforhodamine B assay relative to control; format: functional; conditions: UO-31, 48 h, read-out: Activity
COLO 205 = experiment: Growth inhibition of human COLO205 cells assessed as growth percent at 10 uM incubated for 48 hrs by sulforhodamine B assay relative to control; format: functional; conditions: COLO 205, 48 h, read-out: Activity
RT-112 [2] = experiment: Mito-toxicity in mitochondria isolated from human RT112 cells assessed as increase in cytochrome C release at 200 uM incubated for 1 hr and measured after 4 hrs incubation in preservative buffer by Western blot analysis; format: functional
Outline: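 Mitochondria isolated from 20 million RT112 cells with a kit. Exposed to 200 μM, 100 μM CCCP or 10% DMSO for 1 h at 37 °C, then kept in mitochondria preservative buffer at 37 °C. Spun after 1 h and 4 h into supernatant and pellet; pellet lysed. Cytochrome c in each fraction detected by western blot.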

Mus musculus = experiment: Induction of urothelium exfoliation in anesthetized female mouse model assessed as effect on urothelial layer thickening at 750 to 1500 uM administered via intravesical instillation after bladder evacuation treated for 1 hr followed by repetition of the treatment after 24 hrs and measured at 24 hrs after final treatment by hematoxylin and eosin staining based analysis; format: organism-based; conditions: in vivo, other; outline: as §1
RT-4 = experiment: Growth inhibition of human RT4 cells at 250 uM measured after 5 to 60 mins by Celltiter-Glo luminescent cell viability assay; format: functional, cell-based
Outline: (§2)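 Cells seeded 10000/well, 24 h, then exposed in ATCC-recommended medium to 62.5–2000 μM (two-fold steps) or vehicle for the set time (5–60 min), then normal medium. After 24 h, plates equilibrated 30 min at room temperature, CellTiter-Glo added, 2 min at room temperature, luminescence read. Survival relative to vehicle control; quadruplicate.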

A549 = experiment: Growth inhibition of human A549/ATCC cells assessed as growth percent at 10 uM incubated for 48 hrs by sulforhodamine B assay relative to control; format: functional; conditions: A549, 48 h, read-out: Activity
PC-3 = experiment: Growth inhibition of human PC3 cells assessed as growth percent at 10 uM incubated for 48 hrs by sulforhodamine B assay relative to control; format: functional; conditions: PC-3, 48 h, read-out: Activity
MDA-MB-231 = experiment: Growth inhibition of human MDA-MB-231 cells assessed as growth percent at 10 uM incubated for 48 hrs by sulforhodamine B assay relative to control; format: functional; conditions: MDA-MB-231, 48 h, read-out: Activity
RT-112 [3] = experiment: Cytotoxicity against human RT112 cells assessed as cellular fragmentation at 250 to 500 uM incubated for 1 hr and measured at 24 hrs after treatment; format: functional, cell-based
MDA-MB-435 = experiment: Growth inhibition of human MDA-MB-435 cells assessed as growth percent at 10 uM incubated for 48 hrs by sulforhodamine B assay relative to control; format: functional; conditions: MDA-MB-435, 48 h, read-out: Activity
RT-112 [4] = experiment: Induction of apoptosis in human RT112 cells assessed as caspase 9 cleavage at 250 to 500 uM incubated for 1 hr and measured at 24 hrs after treatment by Western blot analysis; format: functional, cell-based
Outline: (§3)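 RT112 seeded 300,000/well; after 24 h, 250 or 500 μM or vehicle. Cells plus floating debris harvested immediately or 24 h after treatment, lysed in RIPA with protease inhibitors. About 30 μg protein heated 10 min at 95 °C with DTT, run on SDS-PAGE. Immunoblotted for PARP and caspase 9, Ran as loading control, ECL detection.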

SK-MEL-2 = experiment: Growth inhibition of human SK-MEL-2 cells assessed as growth percent at 10 uM incubated for 48 hrs by sulforhodamine B assay relative to control; format: functional; conditions: SK-MEL-2, 48 h, read-out: Activity
LOX IMVI = experiment: Growth inhibition of human LOXIMVI cells assessed as growth percent at 10 uM incubated for 48 hrs by sulforhodamine B assay relative to control; format: functional; conditions: read-out: Activity
NCI-H460 = experiment: Growth inhibition of human NCI-H460 cells assessed as growth percent at 10 uM incubated for 48 hrs by sulforhodamine B assay relative to control; format: functional; conditions: NCI-H460, 48 h, read-out: Activity
IGROV-1 = experiment: Growth inhibition of human IGROV1 cells assessed as growth percent at 10 uM incubated for 48 hrs by sulforhodamine B assay relative to control; format: functional; conditions: IGROV-1, 48 h, read-out: Activity
[5] = Toxicity in anesthetized BBN-induced bladder tumor mouse model assessed as cleaved caspase 3 level in tumor adjacent normal […] at 1500 uM administered via intravesical instillation treated for 1 hr administered as 2 doses at 24 hrs interval and measured at 24 hrs after final treatment by hematoxylin and eosin staining based immunohistochemical analysis; conditions: in vivo, other
Outline: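 Bladder tumors induced with 0.05% BBN in drinking water and confirmed by excretory μCT urography. Anesthetized (isoflurane) mice given intravesical 1500 μM or vehicle by catheter. Two 1 h doses 24 h apart. Females received 100 μL in 10% DMSO/PBS; males received doubled concentration in 50 μL of 20% DMSO/PBS. Bladder immunohistology for cleaved caspase-3.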

RT-112 [6] = experiment: Induction of apoptosis in human RT112 cells assessed as increase in PARP cleavage at 500 uM incubated for 1 hr and measured immediately after treatment by Western blot analysis; format: functional, cell-based; outline: as §3
A498 = experiment: Growth inhibition of human A498 cells assessed as growth percent at 10 uM incubated for 48 hrs by sulforhodamine B assay relative to control; format: functional; conditions: A498, 48 h, read-out: Activity
SNB-19 = experiment: Growth inhibition of human SNB19 cells assessed as growth percent at 10 uM incubated for 48 hrs by sulforhodamine B assay relative to control; format: functional; conditions: SNB-19, 48 h, read-out: Activity
OVCAR-8 = experiment: Growth inhibition of human OVCAR8 cells assessed as growth percent at 10 uM incubated for 48 hrs by sulforhodamine B assay relative to control; format: functional; conditions: OVCAR-8, 48 h, read-out: Activity
NCI/ADR-RES = experiment: Growth inhibition of human NCI/ADR-RES cells assessed as growth percent at 10 uM incubated for 48 hrs by sulforhodamine B assay relative to control; format: functional; conditions: read-out: Activity
SW780 = experiment: Growth inhibition of human SW780 cells measured after 1 hr by Celltiter-Glo luminescent cell viability assay; format: functional; conditions: SW780, 1 h; outline: as §2
MDA-MB-468 = experiment: Growth inhibition of human MDA-MB-468 cells assessed as growth percent at 10 uM incubated for 48 hrs by sulforhodamine B assay relative to control; format: functional; conditions: MDA-MB-468, 48 h, read-out: Activity

In the case of `[Br-].[Br-].c1ccc([P+](CCCc2n(Cc3ccc4ccccc4c3)c3ccccc3[n+]2Cc2ccc3ccccc3c2)(c2ccccc2)c2ccccc2)cc1`, the growth at 10 µM (SK-MEL-28) is reported as 37.1%, the Activity [1] is reported as “Non-Toxic” and the growth at 10 µM (UO-31) is reported as 61.2%. The growth at 10 µM (COLO 205) was 44.7%, the Activity (RT-112 [2]) was “Active” and the Activity (Mus musculus) was “Non-Toxic”. The “growth inhibition (GI)” value (RT-4) was “Active”, the growth at 10 µM (A549) was 80.2% and the growth at 10 µM (PC-3) was 67.5%. The growth at 10 µM (MDA-MB-231) was 51%, the Activity (RT-112 [3]) was “Active” and the growth at 10 µM (MDA-MB-435) was 25.2%. The Activity (RT-112 [4]) was “inactive”, the growth at 10 µM (SK-MEL-2) was 100% and the growth at 10 µM (LOX IMVI) was 13.8%. The growth at 10 µM (NCI-H460) was 34.8%, the growth at 10 µM (IGROV-1) was 20.8% and the Activity [5] was “Non-Toxic”. For the same molecule, the Activity (RT-112 [6]) was “Active”, the growth at 10 µM (A498) was 67.2% and the growth at 10 µM (SNB-19) was 38.5%. The growth at 10 µM (OVCAR-8) was 70.2%, the growth at 10 µM (NCI/ADR-RES) was 83.7% and the GI50 (SW780) was 200 µM. It also gave a growth at 10 µM (MDA-MB-468) of 34.5%.
